According to ChEMBL document CHEMBL1156634, “Synthesis of somatostatin analogues containing C-terminal adamantane and their antiproliferative properties” (2008):
Where a SMILES comes first, the peptide text is derived from it. Bridges are numbered along the chain shown (N, C = ends). [ ]: non-standard residue; d: D form.

What was measured:
Type in all cases: functional
[1] = system: A-431; experiment: Antiproliferative activity against human A431 cells at 10 uM after 48 hrs by MTT assay; conditions: A-431, 48 h
Outline: (§1)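 MTT read-out: mitochondrial dehydrogenase reduces MTT to formazan in viable cells, cells solubilized with DMSO, absorbance read at 540 nm on an ELISA reader. Cycloheximide and a reference peptide run as positive controls. Values given as % inhibition of cellular proliferation, mean ± SE.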

[2] = system: A-431; experiment: Antiproliferative activity against human A431 cells at 25 uM after 48 hrs by MTT assay; conditions: A-431, 48 h; outline: as §1
[3] = system: A-431; experiment: Antiproliferative activity against human A431 cells at 50 uM after 48 hrs by MTT assay; conditions: A-431, 48 h; outline: as §1
[4] = system: SW480; experiment: Antiproliferative activity against human SW480 cells at 10 uM after 48 hrs by MTT assay; conditions: SW480, 48 h; outline: as §1
[5] = system: SW480; experiment: Antiproliferative activity against human SW480 cells at 25 uM after 48 hrs by MTT assay; conditions: SW480, 48 h; outline: as §1
[6] = system: SW480; experiment: Antiproliferative activity against human SW480 cells at 50 uM after 48 hrs by MTT assay; conditions: SW480, 48 h; outline: as §1

Row | Structure (SMILES) | inhibition at 10 µM [1] [%] | inhibition at 25 µM [2] [%] | inhibition at 50 µM [3] [%] | inhibition at 10 µM [4] [%] | inhibition at 25 µM [5] [%] | inhibition at 50 µM [6] [%]
1 | CC(C)(C)OC(=O)N[C@@H](Cc1ccc(O)cc1)C(=O)N[C@H](Cc1c[nH]c2ccccc12)C(=O)N[C@@H](CCCCNC(=O)OCc1ccccc1)C(=O)O | 0 | 0 | 2 |  |  | 
2 | N[C@@H](Cc1ccc(O)cc1)C(=O)N[C@H](Cc1c[nH]c2ccccc12)C(=O)O | 0 | 8 | 11 |  |  | 
3 | CC(C)(C)OC(=O)N[C@@H](Cc1ccc(O)cc1)C(=O)N[C@H](Cc1c[nH]c2ccccc12)C(=O)N[C@@H](CCCCNC(=O)OCc1ccccc1)C(=O)OCC1c2ccccc2-c2ccccc21 | 2 | 7 | 7 |  |  | 
4 | N[C@@H](Cc1ccc(O)cc1)C(=O)N[C@H](Cc1c[nH]c2ccccc12)C(=O)N[C@@H](CCCCNC(=O)OCc1ccccc1)C(=O)O | 0 | 0 | 0 |  |  | 
5 | C[C@@H]1C[C@@H]([C@H](O)CC2CC(=O)NC(=O)C2)C(=O)[C@@H](C)C1 [CYCLOHEXIMIDE] | 40 | 70 | 80 | 68 | 85 | 92
6 | C[C@@H](O)[C@H](NC(=O)[C@@H]1CSSC[C@H](NC(=O)[C@H](N)Cc2ccccc2)C(=O)N[C@@H](Cc2ccc(O)cc2)C(=O)N[C@H](Cc2c[nH]c3ccccc23)C(=O)N[C@@H](CCCCN)C(=O)N1)C(N)=O [TT-232] (H-[dF]CY[dW]KCT-NH2; disulfide 2-6) | 50 | 60 | 80 | 13 | 47 | 88
